Measurements of several laboratories.
Compare with care: the assays were run in different laboratories.
Target: MAP kinase-activated protein kinase 2 (MAPKAPK2, Homo sapiens, UniProt P49137)

`O=C(Nc1cnn(-c2csc(C(=O)NC3COC3)c2)c1)Nc1c(F)cccc1Cl` gave a remaining activity of 99.8% (enzyme activity, inhibitor; 5 µM).
`Cn1nc(C(=O)NCc2ccc(C(=O)O)cc2)cc1-c1ccc2[nH]ccc2c1` gave a remaining binding of 55% (cell-free assay, competition with immobilised ligand; 0.1 µM).
For `CCN(CC)CCNC(=O)c1c(C)[nH]c(/C=C2\C(=O)Nc3ccc(F)cc32)c1C`, the inhibition was 7% (enzyme activity, inhibitor; 0.3 µM).
`Cn1c(=O)n(-c2ccc(C(C)(C)C#N)cc2)c2c3cc(-c4cnc5ccccc5c4)ccc3ncc21` has a remaining activity of 99% (enzyme activity, inhibitor; 10 µM).
With `CN(C)C(=O)Cn1cc(-c2nc([C@@](C)(c3ccc(-c4cnc(N)nc4)cc3)C3CC3)no2)cn1` the remaining binding was 92% (cell-free assay, competition with immobilised ligand; 1 µM).
With `CCOc1cc(-c2nncn2C)ccc1Nc1ncc2cc(C)nc(NCC(C)(C)C)c2n1` the inhibition was 24% (enzyme activity, inhibitor, FRET; 1 µM).
For `Cc1ccc(Nc2nccc(N(C)c3ccc4c(C)n(C)nc4c3)n2)cc1S(N)(=O)=O`, the inhibition was 4% (enzyme activity, inhibitor; 0.3 µM).
For `CCCS(=O)(=O)Nc1ccc(F)c(C(=O)c2c[nH]c3ncc(-c4ccc(Cl)cc4)cc23)c1F`, the inhibition was < 10% (enzyme activity, inhibitor; 1 µM).
With `Cc1ccc(NC(=O)c2ccc(C)c(C(F)(F)F)c2)cc1C#Cc1nn(C2CCC(O)CC2)c2ncnc(N)c12` (stereo not shown) the remaining signal was 104% (cell-free assay; 10 µM).
`C[C@H](c1ccnc(Nc2nc3ccc(-c4cc(N(C)C)ncn4)cc3[nH]2)c1)N1CCN(C(=O)CC(F)(F)F)CC1` has a remaining binding of 100% (cell-free assay, competition with immobilised ligand; 0.1 µM).
With `Cc1sc(C(=O)NC2COC2)cc1-n1cc(NC(=O)Nc2c(F)cccc2Cl)cn1` the remaining activity was 93.6% (enzyme activity, inhibitor; 10 µM).
`CCCOc1ccc(OC)c(F)c1C(=O)c1ccc(C(=O)N[C@@H]2CNC[C@H]2NC(=O)c2ccc3[nH]ncc3c2)cc1` gave a remaining activity of 49% (enzyme activity, inhibitor; 10 µM).
For `COc1cc(Nc2c(C#N)cnc3cc(OCCCN4CCN(C)CC4)c(OC)cc23)c(Cl)cc1Cl`, the remaining signal was 94.7% (cell-free assay; 0.5 µM).
The remaining binding of `Cc1nc(C2CCN(C(=O)c3ccc(OC(F)(F)F)cc3N)CC2)c2ncc(N3CCN(C)CC3)cc2n1` is reported as 100% (cell-free assay, competition with immobilised ligand; 1 µM).
`Cc1ccc(C(=O)Nc2ccc(CN3CCN(C)CC3)c(C(F)(F)F)c2)cc1C#Cc1cnc2cccnn12` has a remaining activity of 100% (enzyme activity, inhibitor; 23.5 nM).
`CCS(=O)(=O)c1cc2cc(C[C@@](O)(CC(C)(C)c3ccc(F)cc3C(N)=O)C(F)(F)F)[nH]c2cn1` has a remaining binding of 100% (cell-free assay, competition with immobilised ligand; 1 µM).
With `FC(F)(F)Oc1cccc(-c2cnc3ccc(-c4ccncc4)nn23)c1` the activity vs control was 93% (enzyme activity, inhibitor, radiometric; 1 µM).
`Cc1cnc(NC2CCOCC2)nc1-n1cnc(C(=O)NC(CN)c2cc(F)cc(Cl)c2)c1` (stereo not shown) has a remaining activity of 108% (enzyme activity, inhibitor, radiometric; 1 µM).
With `N#CCCc1ccc2c(c1)-c1[nH]c3ccc([N+](=O)[O-])cc3c1CC(=O)N2` the remaining signal was 83.4% (cell-free assay; 0.5 µM).
`Nc1cnc(N2CCc3cc(S(=O)(=O)Nc4c(F)cc(Cl)cc4F)cc(N4CCCC4=O)c32)nc1` has a remaining binding of 100% (cell-free assay, competition with immobilised ligand; 1 µM).
For `CC(C)(C)C(=O)c1sc(NC2CCCCC2)nc1N`, the remaining activity was 102% (enzyme activity, inhibitor; 10 µM).
The inhibition of `CS(=O)(=O)Nc1cccc(-c2csc(NC(=O)CSc3nc4nccnc4c(=O)n3CCc3ccccc3)n2)c1` is reported as 1% (enzyme activity, inhibitor; 10 µM).
`CN(C)C1CCN(CC#Cc2nn(C3CCCC3)c3nc(NCc4ccccc4)ncc23)C1` (stereo not shown) has an inhibition of -2% (enzyme activity, inhibitor, FRET; 1 µM).
With `COc1cc2ncnc(Nc3ccc(Oc4ccccc4)c(C)c3C)c2cc1OC` the inhibition was -17% (enzyme activity, inhibitor; 1 µM).
For `Nc1nc(NC2CCCCC2)sc1C(=O)c1ccccc1`, the remaining activity was 96% (enzyme activity, inhibitor; 10 µM).
For `CNC(=O)c1cc(Oc2ccc(NC(=O)Nc3ccc(Cl)c(C(F)(F)F)c3)cc2)ccn1`, the inhibition was 6% (enzyme activity, inhibitor; 10 µM).
For `C[C@H](NC(=O)c1cnc2n1[C@](C)(Cc1ccc(C#N)cc1)C(=O)N2c1cc(Cl)c(F)c(Cl)c1)C(=O)NC1(c2ccccn2)CC1`, the remaining binding was 100% (cell-free assay, competition with immobilised ligand; 1 µM).
`Oc1cccc(-c2nc(N3CCOCC3)c3oc4ncccc4c3n2)c1` gave a remaining activity of 90% (enzyme activity, inhibitor; 10 µM).
`Clc1ccc(Nc2nnc(Cc3ccncc3)c3ccccc23)cc1` has a remaining signal of 98.8% (cell-free assay; 0.5 µM).
`CCN(CC)c1ccc(C2=NNC(=O)CC2C)cc1[N+](=O)[O-]` (stereo not shown) gave a remaining activity of 86% (enzyme activity, inhibitor; 10 µM).
The remaining activity of `CC(C)(C)c1nc2c(s1)c1nc(N)ncc1c1ccc(NS(=O)(=O)c3c(F)cccc3F)c(F)c12` is reported as 69% (enzyme activity, inhibitor, radiometric; 1 µM).
`COc1cc(Nc2cnc(C#N)c(O[C@H](C)CN(C)C)n2)ncc1-c1cnn(C)c1` gave a remaining activity of 112% (enzyme activity, inhibitor, radiometric; 1 µM).
With `Cc1c(NC(=O)c2cc(C(N)=O)nc3cc(F)ccc23)c(C(F)(F)F)nn1Cc1ccc(C#N)cc1` the remaining binding was 97% (cell-free assay, competition with immobilised ligand; 1 µM).
For `Nc1ncnc2occ(-c3ccc(NC(=O)Nc4cc(C(F)(F)F)ccc4F)cc3)c12`, the remaining signal was 86% (cell-free assay, inhibitor; 20 µM).
